Assay results from ChEMBL document CHEMBL1132280, “Discovery of potent and selective SH2 inhibitors of the tyrosine kinase ZAP-70” (J Med Chem, 1999).
pIC50: −log10 of the molar value.

Legend:
Parameters in all cases: species or system Escherichia coli
[1] = biological target: Growth factor receptor-bound protein 2 (Homo sapiens, UniProt P62993); experiment: Binding affinity against Growth factor receptor bound protein 2
Procedure, shortened: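 Fluorescence polarization competition assay using human Grb2 SH2 (residues 55–152), expressed in E. coli BL21(DE3) and purified on phosphotyrosine-agarose. Compounds were serially diluted 1:2 across 1000–0.04 μM in 20 mM phosphate pH 7.4 with 100 mM NaCl, 10 mM DTT, 4% DMSO, 1 mM EDTA and 0.1% bovine γ-globulin. They were added to 1.25 µM protein premixed with 20 nM fluorescein-labelled peptide (ex 485/em 530 nm). IC50 was taken from percent tracer bound relative to vehicle, as the mean of ≥3 experiments.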

[2] = biological target: Tyrosine-protein kinase SYK (Homo sapiens, UniProt P43405); experiment: Binding affinity against Syk protein tyrosine kinase SH2 domain
[3] = biological target: Proto-oncogene tyrosine-protein kinase Src (Homo sapiens, UniProt P12931); experiment: Binding affinity against Src SH2 domain
[4] = biological target: T1, Tyrosine-protein kinase ZAP-70 (Homo sapiens, UniProt P43403); experiment: Binding affinity against SH2 domain of Zeta-chain (TCR) associated protein kinase 70 kDa
T1 sequence (P43403 whole entry): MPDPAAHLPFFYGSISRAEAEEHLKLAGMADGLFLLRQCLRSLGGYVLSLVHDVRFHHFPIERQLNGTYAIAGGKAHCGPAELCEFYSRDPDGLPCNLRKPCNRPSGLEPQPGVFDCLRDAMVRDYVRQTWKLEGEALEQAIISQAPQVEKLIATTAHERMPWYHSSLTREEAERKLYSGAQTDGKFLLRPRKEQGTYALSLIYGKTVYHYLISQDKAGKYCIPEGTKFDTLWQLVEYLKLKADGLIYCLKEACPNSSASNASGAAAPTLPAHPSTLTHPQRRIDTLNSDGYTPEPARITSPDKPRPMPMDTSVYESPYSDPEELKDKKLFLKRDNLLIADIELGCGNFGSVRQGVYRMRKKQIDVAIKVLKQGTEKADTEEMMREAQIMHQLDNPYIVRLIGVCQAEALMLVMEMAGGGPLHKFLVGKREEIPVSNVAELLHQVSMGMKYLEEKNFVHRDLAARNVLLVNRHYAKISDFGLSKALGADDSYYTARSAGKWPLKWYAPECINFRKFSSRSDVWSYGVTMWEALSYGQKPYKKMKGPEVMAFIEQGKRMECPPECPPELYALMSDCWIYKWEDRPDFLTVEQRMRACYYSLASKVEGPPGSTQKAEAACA

Growth factor receptor-bound protein 2, sequence (P62993 whole entry, the tested form may be a part): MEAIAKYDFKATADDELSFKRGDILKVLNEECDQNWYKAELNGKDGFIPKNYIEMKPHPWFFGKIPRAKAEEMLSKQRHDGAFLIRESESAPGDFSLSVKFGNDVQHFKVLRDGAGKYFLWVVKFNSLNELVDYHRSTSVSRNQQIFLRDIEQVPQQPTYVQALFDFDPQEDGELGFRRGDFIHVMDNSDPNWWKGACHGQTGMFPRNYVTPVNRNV
Proto-oncogene tyrosine-protein kinase Src, sequence (P12931 2-536 limits assumed): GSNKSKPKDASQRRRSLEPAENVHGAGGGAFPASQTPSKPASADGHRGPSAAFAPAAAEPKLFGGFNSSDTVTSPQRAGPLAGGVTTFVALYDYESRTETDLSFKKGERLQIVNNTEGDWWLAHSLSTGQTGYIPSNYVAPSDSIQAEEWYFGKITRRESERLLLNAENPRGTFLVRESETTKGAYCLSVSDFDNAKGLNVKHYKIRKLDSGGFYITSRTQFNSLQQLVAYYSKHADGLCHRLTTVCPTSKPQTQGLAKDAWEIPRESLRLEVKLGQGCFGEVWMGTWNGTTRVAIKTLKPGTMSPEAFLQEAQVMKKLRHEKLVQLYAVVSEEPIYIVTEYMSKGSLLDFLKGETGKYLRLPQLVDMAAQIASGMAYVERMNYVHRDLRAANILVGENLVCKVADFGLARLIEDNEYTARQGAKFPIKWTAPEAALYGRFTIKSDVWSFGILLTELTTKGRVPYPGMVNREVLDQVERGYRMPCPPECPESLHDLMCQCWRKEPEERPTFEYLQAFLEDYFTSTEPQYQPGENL

| Compound | pIC50 [1] | pIC50 [2] | pIC50 [3] | pIC50 [4] |
| --- | --- | --- | --- | --- |
| CC(=O)N[C@@H](Cc1ccc(OP(=O)(O)O)cc1)C(=O)N[C@@H](C)c1nc(Cc2ccc(C(F)(F)F)cc2)no1 | < 3.30 | < 3.30 | 3.68 |  |
| CC(=O)N[C@@H](Cc1ccc(OP(=O)(O)O)cc1)C(=O)N[C@@H](C)c1nc(Cc2cccc(Cl)c2)no1 |  | < 3.30 | 4.17 |  |
| CC(=O)N[C@@H](Cc1ccc(OP(=O)(O)O)cc1)C(=O)N[C@@H](C)c1nc(Cc2cccc(C(F)(F)F)c2)no1 |  | < 3.30 | 3.94 |  |
| CC(=O)N[C@@H](Cc1ccc(OP(=O)(O)O)cc1)C(=O)N[C@@H](CCC(N)=O)c1nc(Cc2ccc(C)cc2)no1 |  | < 3.30 | 3.53 |  |
| CC(=O)N[C@@H](Cc1ccc(OP(=O)(O)O)cc1)C(=O)N[C@@H](CCC(N)=O)c1nc(Cc2ccc(C(C)C)cc2)no1 |  | < 3.30 | 4.02 |  |
| C[C@H](NC(=O)[C@H](Cc1ccc(OP(=O)(O)O)cc1)NC(=O)Cc1ccccc1)c1nc(Cc2ccc(C(F)(F)F)cc2)no1 |  | < 3.30 | 3.91 |  |
| C[C@H](NC(=O)[C@H](Cc1ccc(OP(=O)(O)O)cc1)NC(=O)Cc1c[nH]c2ccccc12)c1nc(Cc2ccc(C(F)(F)F)cc2)no1 |  | 3.36 | 4.21 |  |
| CC(=O)N[C@@H](Cc1ccc(OP(=O)(O)O)cc1)C(=O)N[C@@H](C)c1nc(Cc2ccc(Cl)c(Br)c2)no1 |  | < 3.30 | 4.35 |  |
| COc1ccc(CC(=O)N[C@@H](Cc2ccc(OP(=O)(O)O)cc2)C(=O)N[C@@H](C)c2nc(Cc3ccc(C(F)(F)F)cc3)no2)cc1 |  | < 3.30 | 4.06 |  |
| CC(=O)N[C@@H](Cc1ccc(OP(=O)(O)O)cc1)C(=O)N[C@@H](CO)c1nc(Cc2ccc(I)cc2)no1 |  | 3.34 | 4.43 |  |
| CC(=O)N[C@@H](Cc1ccc(OP(=O)(O)O)cc1)C(=O)N[C@@H](CO)c1nc(Cc2ccc(Br)cc2)no1 |  | < 3.30 | 4.49 |  |
| CC(=O)N[C@@H](Cc1ccc(OP(=O)(O)O)cc1)C(=O)N[C@@H](CC(N)=O)c1nc(Cc2ccc(C(F)(F)F)cc2)no1 |  | < 3.30 | < 3.30 |  |
| CC(=O)N[C@@H](Cc1ccc(OP(=O)(O)O)cc1)C(=O)N[C@@H](CO)c1nc(Cc2ccc(Cl)cc2)no1 |  | < 3.30 | 3.83 |  |
| CC(=O)N[C@@H](Cc1ccc(OP(=O)(O)O)cc1)C(=O)N[C@@H](C)c1nc(Cc2ccc(F)cc2)no1 |  | < 3.30 | 3.70 |  |
| C[C@H](NC(=O)[C@H](Cc1ccc(OP(=O)(O)O)cc1)NC(=O)Cc1cccs1)c1nc(Cc2ccc(C(F)(F)F)cc2)no1 |  | < 3.30 | 3.84 |  |
| CC(=O)N[C@@H](Cc1ccc(OP(=O)(O)O)cc1)C(=O)N[C@@H](C)c1nc(Cc2ccc(I)cc2)no1 |  | 3.33 | 4.74 |  |
| C[C@H](NC(=O)[C@H](Cc1ccc(OP(=O)(O)O)cc1)NC(=O)Cc1ccc(F)c(F)c1)c1nc(Cc2ccc(C(F)(F)F)cc2)no1 |  | 3.40 | 3.89 |  |
| CC(=O)N[C@@H](Cc1ccc(OP(=O)(O)O)cc1)C(=O)N[C@@H](CO)c1nc(Cc2ccc(F)cc2)no1 |  | < 3.30 | 3.88 |  |
| CC[C@H](NC(=O)[C@H](Cc1ccc(OP(=O)(O)O)cc1)NC(C)=O)c1nc(Cc2ccc(C(F)(F)F)cc2)no1 |  | < 3.30 | 4.01 |  |
| CC(=O)N[C@@H](Cc1ccc(OP(=O)(O)O)cc1)C(=O)N[C@@H](CCC(N)=O)c1nc(Cc2ccc3ccccc3c2)no1 | 3.49 | < 3.30 | 3.56 |  |
| CC(=O)N[C@@H](Cc1ccc(OP(=O)(O)O)cc1)C(=O)N[C@@H](CCC(N)=O)c1nc(Cc2cccc3ccccc23)no1 |  | < 3.30 | 3.87 |  |
| CC(=O)N[C@@H](Cc1ccc(OP(=O)(O)O)cc1)C(=O)N[C@@H](CO)c1nc(Cc2ccc(Cl)c(Cl)c2)no1 | < 3.30 | < 3.30 | 4.12 |  |
| CC(=O)N[C@@H](Cc1ccc(OP(=O)(O)O)cc1)C(=O)N[C@@H](C)c1nc(Cc2ccc(Cl)c(Cl)c2)no1 | < 3.30 | < 3.30 | 4.14 |  |

| Compound | pIC50 [1] | pIC50 [2] | pIC50 [3] | pIC50 [4] |
| --- | --- | --- | --- | --- |
| CC(=O)N[C@@H](Cc1ccc(OP(=O)(O)O)cc1)C(=O)N[C@@H](Cc1c[nH]c2ccccc12)c1nc(Cc2ccc(C(F)(F)F)cc2)no1 |  | < 3.30 | 4.04 |  |
| CC(=O)N[C@@H](Cc1ccc(OP(=O)(O)O)cc1)C(=O)N[C@@H](C)c1nc(Cc2ccc(Cl)cc2)no1 |  | < 3.30 | 4.18 |  |
| CC(=O)N[C@@H](Cc1ccc(OP(=O)(O)O)cc1)C(=O)N[C@@H](CO)c1nc(Cc2ccc(C(F)(F)F)cc2)no1 | < 3.30 | < 3.30 | 3.55 |  |
| CC(=O)N[C@@H](Cc1ccc(OP(=O)(O)O)cc1)C(=O)N[C@@H](C)c1nc(Cc2ccc(C)cc2)no1 |  | < 3.30 | 4.19 |  |
| CC(=O)N[C@@H](Cc1ccc(OP(=O)(O)O)cc1)C(=O)N[C@@H](C)c1nc(Cc2ccc3ccccc3c2)no1 | < 3.30 | < 3.30 | 4.19 |  |
| CC(=O)N[C@@H](Cc1ccc(OP(=O)(O)O)cc1)C(=O)N[C@@H](CO)c1nc(Cc2ccc3ccccc3c2)no1 | 3.32 | < 3.30 | 4.00 |  |
| CC(=O)N[C@@H](Cc1ccc(OP(=O)(O)O)cc1)C(=O)N[C@@H](C)c1nc(Cc2ccc(I)c(Cl)c2)no1 |  | 3.33 | 4.30 |  |
| C[C@H](NC(=O)[C@H](Cc1ccc(OP(=O)(O)O)cc1)NC(=O)Cc1ccc2ccccc2c1)c1nc(Cc2ccc(C(F)(F)F)cc2)no1 |  | 3.52 | 4.31 |  |
| CC(=O)N[C@@H](Cc1ccc(OP(=O)(O)O)cc1)C(=O)N[C@@H](CCc1ccccc1)c1nc(Cc2ccc(Cl)c(Cl)c2)no1 | 3.47 | 3.60 | 4.22 |  |
| O=C(Cc1ccccc1)N[C@@H](Cc1ccc(OP(=O)(O)O)cc1)C(=O)N[C@@H](CO)c1nc(Cc2ccc3ccccc3c2)no1 | 3.43 | < 3.30 | 4.17 |  |
| CC(=O)N[C@@H](Cc1ccc(OP(=O)(O)O)cc1)C(=O)N[C@@H](CCC(N)=O)c1nc(Cc2ccc(Cl)cc2)no1 |  | < 3.30 | 3.69 |  |
| CC(=O)N[C@@H](Cc1ccc(OP(=O)(O)O)cc1)C(=O)N[C@@H](CCc1ccccc1)c1nc(Cc2ccc(C(F)(F)F)cc2)no1 | < 3.30 | 3.49 | 4.02 |  |
| O=C(Cc1ccccc1)N[C@@H](Cc1ccc(OP(=O)(O)O)cc1)C(=O)N[C@@H](CO)c1nc(Cc2ccc(Cl)c(Cl)c2)no1 | 3.58 | < 3.30 | 4.46 |  |
| CC(=O)N[C@@H](Cc1ccc(OP(=O)(O)O)cc1)C(=O)N[C@@H](CCC(N)=O)c1nc(Cc2ccc(Cl)c(Cl)c2)no1 | 3.36 | < 3.30 | 3.69 |  |
| O=C(Cc1ccccc1)N[C@@H](Cc1ccc(OP(=O)(O)O)cc1)C(=O)N[C@@H](CO)c1nc(Cc2ccc(C(F)(F)F)cc2)no1 | < 3.30 | 3.50 | 3.79 |  |
| CC(=O)N[C@@H](Cc1ccc(OP(=O)(O)O)cc1)C(=O)N[C@@H](C)c1nc(Cc2ccc(Br)cc2)no1 |  | < 3.30 | 4.51 |  |
| CC(=O)N[C@@H](Cc1ccc(OP(=O)(O)O)cc1)C(=O)N[C@@H](C)c1nc(Cc2ccc(I)c(Br)c2)no1 |  | < 3.30 | 4.40 |  |
| CC(=O)N[C@@H](Cc1ccc(OP(=O)(O)O)cc1)C(=O)N[C@@H](CCC(N)=O)c1nc(Cc2ccc(Cl)cc2Cl)no1 |  | < 3.30 | < 3.30 | 3.74 |
| CC(=O)N[C@@H](Cc1ccc(OP(=O)(O)O)cc1)C(=O)N[C@@H](CCc1ccccc1)c1nc(Cc2ccc3ccccc3c2)no1 | < 3.30 | 3.54 | 4.11 |  |
| CC(=O)N[C@@H](CC(N)=O)C(=O)N[C@@H](CCC(N)=O)C(=O)N[C@@H](CC(C)C)C(=O)N[C@@H](Cc1ccc(OP(=O)(O)O)cc1)C(=O)N[C@@H](CC(N)=O)C(=O)N[C@@H](CCC(=O)O)C(=O)N[C@@H](CC(C)C)C(=O)N[C@@H](CC(N)=O)C(=O)N[C@@H](CC(C)C)C(=O)NCC(=O)N[C@@H](CCCN=C(N)N)C(=O)N[C@@H](CCCN=C(N)N)C(=O)N[C@@H](CCC(=O)O)C(=O)N[C@@H](CCC(=O)O)C(=O)N[C@@H](Cc1ccc(OP(=O)(O)O)cc1)C(=O)N[C@@H](CC(=O)O)C(=O)N[C@H](C(=O)N[C@@H](CC(C)C)C(=O)N[C@@H](CC(=O)O)C(N)=O)C(C)C |  |  | 4.70 |  |
| CC(=O)N[C@@H](Cc1ccc(OP(=O)(O)O)cc1)C(=O)N[C@@H](CCC(N)=O)c1nc(Cc2cccc(Cl)c2)no1 |  | < 3.30 | 3.59 |  |
| CC(=O)N[C@@H](Cc1ccc(OP(=O)(O)O)cc1)C(=O)N[C@@H](C)c1nc(Cc2ccc(Br)c(Br)c2)no1 |  | < 3.30 | 4.41 |  |
